Bioassay records deposited in PubChem BioAssay by The Scripps Research Institute Molecular Screening Center.
The list is not random: actives were taken first. Their share in the collection is about 2.7%.
SIAE primary: human SIAE inhibition, primary screen; Q9HAT2; SIAE FP-Rh probe binding, fluorescence polarization; inhibition, % at 9.66 µM; 370,000 compounds, 0.69% hits; AID 1053197;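 active = inhibition above a cutoff: mean of compounds within the control limits plus 3 SD of those, cut at about 17% in these data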;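 note: 0% = plate median of compound wells and 100% = probe without SIAE protein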
mABHD4 FP: ABHD4 (mouse) inhibition, primary FP screen | inhibition, % at 8.92 µM | purified mABHD4, FP-Rh probe fluorescence polarization | 370,000 compounds, 0.54% hits | AID 720543;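 active = inhibition exceeding the mean over every tested compound plus 3 SD, cut at about 30% in these data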;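 note: 0% = plate median of compound wells and 100% = S159A mutant with DMSO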
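Assay system: Wild-type mouse ABHD4 protein | Medium: HEPES pH 7.0 buffer, 150 mM NaCl, 0.01% Pluronic F-127 | Incubation: Enzyme–compound pre-incubation 45 min, then probe 60 min, both 25 °C | Technique: Fluorescence polarization with parallel and perpendicular emission, 525/598 nm | Evaluation: % inhibition of FP-Rh probe binding versus controls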
PRMT1 FP inh: blocks human protein arginine methyltransferase 1; recombinant PRMT1, activity-based probe fluorescence polarization; inhibition, % at 2.79 µM; 370,000 compounds, 1.3% hits; AID 652257;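 active = inhibition above about 21% made by adding two undisclosed values, limit read from the data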
HTRA1 inh: HTRA1 (human) protease inhibition | inhibition, % at 5.96 µM | 340,000 compounds, 0.5% hits | recombinant HTRA1, FP-rhodamine activity-based probe, fluorescence polarization | Q92743 | AID 504803; in the data active = inhibition above about 36%;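 note: 0% = enzyme with DMSO and 100% = wells lacking enzyme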
Target sequence (Q92743 whole entry, looked up): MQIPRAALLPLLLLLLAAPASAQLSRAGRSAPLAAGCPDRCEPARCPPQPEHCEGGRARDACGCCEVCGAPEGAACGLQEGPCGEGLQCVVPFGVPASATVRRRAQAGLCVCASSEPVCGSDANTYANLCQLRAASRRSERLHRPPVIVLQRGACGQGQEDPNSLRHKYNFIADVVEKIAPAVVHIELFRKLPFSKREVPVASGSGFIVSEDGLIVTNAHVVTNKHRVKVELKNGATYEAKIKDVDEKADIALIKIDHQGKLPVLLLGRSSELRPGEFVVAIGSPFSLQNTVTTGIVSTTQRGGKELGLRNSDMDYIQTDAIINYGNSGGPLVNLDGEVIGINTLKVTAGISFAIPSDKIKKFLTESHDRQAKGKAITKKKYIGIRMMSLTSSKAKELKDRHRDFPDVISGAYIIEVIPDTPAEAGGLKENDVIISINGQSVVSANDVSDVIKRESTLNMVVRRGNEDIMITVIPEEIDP
TCR-CD3 inh: blocks the human TCR-CD3 interaction. AID 651800. TAMRA-labeled TCR probe fluorescence, biochemical. inhibition, % at 9.4 µM. 360,000 compounds, 0.37% hits; in the data active = inhibition above about 19%;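 note: recombinant mutant TCR 2C K166C tagged with TAMRA read by polarization; 0% = receptor in buffer alone and 100% = receptor with positive control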
PRMT1 inh conf: confirmation of human PRMT1 inhibitors; inhibition, % at 2.79 µM; AID 687036; recombinant His-PRMT1, activity-based probe fluorescence polarization; 3,300 compounds, 42% hits; shares compounds with PRMT1 FP inh;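 active = mean inhibition across replicates above the hit cutoff derived for the earlier primary screen, cut at about 22% in these data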
* = called active by the depositor; nt = not tested or not shown.

SMILES | SIAE primary | mABHD4 FP | PRMT1 FP inh | HTRA1 inh | TCR-CD3 inh | PRMT1 inh conf
CC(C)N=C1SC(CC(=O)Nc2ccccc2)C(=O)N1C(C)C (stereo not given) | 0 | -3 | 61* | -6 | 7 | 1
CCCNC(=O)N1CC[C@H]2[C@@H]1c1cc(-c3ccc(F)cc3)ccc1N(C)[C@H]2CO | 5 | 3 | 0 | nt | nt | nt
CCC(=O)OCCNc1cc(Sc2nc3ccccc3s2)c2nonc2c1[N+](=O)[O-] | 4 | 14 | 68* | 4 | -5 | 76*
C[n+]1c2n(c3ccccc31)N=C(c1ccccc1)CS2 | 4 | 1 | 48* | 1 | -2 | 8
Cc1cccc2nc(CSc3ccc(Cl)cc3)cn12 | -6 | -1 | -3 | -1 | 2 | nt
O=c1c2sccc2[nH]c(=S)n1Cc1ccccc1 | 5 | 1 | -2 | 2 | 2 | nt
Cc1cc(NC(=O)CSc2sc3c(O)cc(=O)[nH]c3c2C#N)ccc1Br | -63 | -8 | 30* | -4 | 10 | 5
COc1ccc(C(=O)Cn2c(NCCCO)nc3ccccc32)cc1OC | 12 | 7 | 48* | 0 | 0 | 6
Cc1ccc(/C=C/C(=O)NC2CCCCCCC2)o1 | 6 | 6 | 50* | -9 | -3 | 59*
O=C(O)c1ccccc1NS(=O)(=O)c1cccc(NS(=O)(=O)c2cc(Br)ccc2Br)c1 | 1 | -8 | -3 | -16 | -1 | nt
O=C(Nc1ccccn1)C(=O)Nc1ccccn1 | 3 | 0 | 0 | 3 | 0 | nt
O=C(COC(=O)c1cc(S(=O)(=O)N2CCOCC2)ccc1F)Nc1ccccc1C(F)(F)F | 0 | -6 | -1 | 1 | 11 | nt
CCc1cccc(CC)c1NC(=O)c1cccc(NC(=O)c2ccccc2)c1 | 10 | -7 | 0 | -30 | 0 | nt
CC(=O)C1=CCN(C)CC1 | 8 | -1 | 0 | nt | 1 | nt
Cc1ccc(NC(=O)C2(C)CCN2C(=O)Cc2ccccc2Cl)cc1C (stereo not given) | -1 | 3 | 3 | nt | -2 | nt
O=C(NC1CCCCC1)c1ccc(-c2ccccc2)cc1 | -10 | 1 | 42* | 5 | -9 | -6
C=CCNc1nc(NCCOC)c2sc(-c3ccccc3)cc2n1 | -6 | 3 | -3 | nt | 4 | nt
O=C1CC(Nc2ccccc2)C(=O)N1CCc1ccccc1 (stereo not given) | 5 | -6 | 1 | 0 | 7 | nt
COc1ccccc1C1C2=C(N=C3SCC(=O)N31)c1ccccc1CC2 (stereo not given) | -2 | -8 | 37* | -2 | 7 | 1
O=C(CSc1nccc(=O)[nH]1)N1CCN(c2ccccc2)CC1 | 1 | 2 | 0 | 7 | 1 | nt
CCOC(=O)c1cc(-c2ccc(F)cc2)n(CC(=O)NCc2cccnc2)c1C | -11 | 3 | 28* | 1 | 0 | 7
Cc1[nH]c2c(C)cccc2c1CC(=O)O | 2 | 7 | 6 | -1 | 0 | nt
O=C(NNc1nc(-c2ccccc2)cs1)c1ccco1 | 10 | 1 | 42* | 6 | 1 | -1
C[C@@H]1C=CCCO[C@]12C(=O)N(Cc1ccc(F)cc1)c1ccccc12 | 1 | 0 | -1 | nt | 1 | nt
Nc1cc(=O)[nH]c(=O)n1CCc1ccccc1 | -5 | 9 | 0 | 3 | -5 | nt
SMILES | SIAE primary | mABHD4 FP | PRMT1 FP inh | HTRA1 inh | TCR-CD3 inh | PRMT1 inh conf
C/C=C(/CCC1NCCc2c1[nH]c1ccccc21)[Si](C)(C)C (stereo not given) | -1 | 3 | -4 | -11 | -3 | nt
CSc1ccc(/C=C(/NC(=O)c2ccccc2)C(=O)NCCN2CCOCC2)cc1 | 3 | 8 | -4 | 0 | -6 | nt
CN1CCN(c2ncnc3c2ncn3[C@H]2CN(C)C[C@@H](CO)O2)CC1 | 4 | -1 | -6 | nt | -3 | nt
COc1ccccc1NC(=O)CSc1c2c(nc3ccccc13)CCC2 | -2 | 3 | 3 | -5 | -3 | nt
O=c1[nH]c2cc3c(cc2cc1CN(Cc1ccco1)C(=S)NCCCN1CCOCC1)OCCO3 | 11 | 2 | -3 | -5 | -5 | nt
O=C(CSc1nnc(SCc2ccccc2)s1)N/N=C/c1c[nH]c2ccccc12 | 1 | 6 | 3 | -4 | -3 | nt
Cc1ccc2cc3c(N)c(C(=O)Nc4c(C)[nH]c(=O)[nH]c4=O)sc3nc2c1 | -5 | 1 | 31* | 0 | -2 | 2
CCc1[nH]c(=O)[nH]c1C(C)S(=O)(=O)c1ccc(C)cc1 (stereo not given) | 0 | -5 | 43* | 7 | 1 | 34*
O=C(CSc1ncn[nH]1)c1cccc([N+](=O)[O-])c1 | 5 | 8 | 32* | -2 | -9 | 25*
CCCCCCOc1ccc(N2C(=O)CC(NCc3ccc(S(N)(=O)=O)cc3)C2=O)cc1 (stereo not given) | -7 | -4 | 19 | 3 | 4 | nt
CCOc1cccc(CN2CCCC(N3CCc4cc(OC)c(OC)cc4C3)C2)c1O (stereo not given) | -2 | -5 | -3 | -2 | -5 | nt
COc1ccc(C(=O)NC2=NCCS2)cc1S(=O)(=O)N1CCOCC1 | -5 | 4 | 5 | 7 | 1 | nt
Cc1c(Cl)c(C(F)F)nn1CC(=O)NC1C(=O)N2C(C(=O)O)=C(CSc3nnnn3C)CSC12 (stereo not given) | -1 | 6 | 35* | 2 | 5 | 20
CCOC(=O)CSC1=C(C#N)C(=O)NC(c2ccc(OC)cc2)S1 (stereo not given) | -1 | -4 | 35* | 3 | -8 | 7
C=CCn1c2ccccc2c2n[nH]c(=S)nc21 | 3 | -6 | 30* | -3 | -4 | 5
O=C1CCCC2=C1C(c1cccc(Br)c1)n1nc(-c3ccco3)nc1N2 (stereo not given) | -11 | -7 | 37* | -5 | 1 | 6
O=S(N1CCCCC1)C12CC3CC(CC(C3)C1)C2 (stereo not given) | 3 | 1 | -1 | -2 | 4 | nt
COC(=O)C(CC(=O)c1ccc(Br)cc1)n1nc(C)cc1C (stereo not given) | -6 | 5 | 77* | -3 | -8 | 7
COc1cccc(NC(=O)C2CCN(C(=O)NC3CCCCC3)CC2)c1 | -6 | -5 | -2 | -5 | 0 | nt
S=C(Nc1ccccn1)c1ccccn1 | 0 | 4 | 32* | -1 | -5 | 8
COC(=O)c1ccc(-n2c(C)ccc2-c2ccccc2)cc1 | 1 | 4 | 26* | 3 | -3 | 8
COc1cc(/C=C2/C(=O)NN(c3cccc(C)c3)C2=O)cc([N+](=O)[O-])c1O | 1 | 28 | 32* | 26 | 5 | 18
Cc1ccc(/C=C/C(=O)NCCc2cccc(Cl)c2)o1 | -1 | 6 | 46* | -16 | -2 | 90*
CCOC(=O)C1=C(CSc2nc(CC)c(C)cc2C#N)OC(N)=C(C#N)C1c1ccccc1 (stereo not given) | -3 | -24 | 28* | -18 | 4 | 4
COc1ccc(S[C@]2(C(=O)N3CCCC3)CC(=O)N(C(=O)c3ccccc3)[C@@H]2c2ccc(OC)cc2)cc1 | 14 | 2 | 74* | nt | nt | 73*
OCCN1CCN(Cc2cc(Br)cc(Br)c2O)CC1 | 3 | 2 | 2 | 0 | 0 | nt
O=C(COC(=O)[C@@H]1CCCN1C(=O)c1cccs1)Nc1cccc([N+](=O)[O-])c1 | -9 | -10 | -3 | -1 | 0 | nt
